High-throughput results deposited in PubChem BioAssay by Johns Hopkins Ion Channel Center.
RGS4 act = potentiators or activators of RGS4 | HEK293 M3R/inducible RGS4, carbachol calcium flux Fluo4; hits give low values | B-score at 10 µM | actives 0.92% (n = 310,000) | AID 463111;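 active = B-score of the integrated calcium signal more than 4 SD below the library mean, with starting fluorescence not abnormally high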;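 note: negative B-score means reduced calcium response which marks RGS4 activation or potentiation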
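Test system: HEK293 cells with stable M3R and inducible RGS4; also added: carbachol at ECmax as muscarinic agonist stimulus; schedule: dye loading 30 min 37 °C, buffer rest 30 min RT; technique: kinetic calcium fluorescence imaging with Fluo4-AM dye, 2 µM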
MrgX1 PAM = allosterically activates human MrgX1 receptor signaling; AID 588675; actives 0.63% (n = 310,000); MrgX1-HEK293, Fluo-4 calcium flux, FDSS; hits give high values; B-score at 10 µM;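 active = plate-corrected calcium response at least 3 library SD above typical, normal starting fluorescence, not activating the receptor alone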;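 note: compound read alongside a low EC10 to EC30 dose of BAM8-22 agonist; peak minus trough fluorescence over baseline measured at the second addition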
Target sequence (Q96LB2 whole entry, looked up): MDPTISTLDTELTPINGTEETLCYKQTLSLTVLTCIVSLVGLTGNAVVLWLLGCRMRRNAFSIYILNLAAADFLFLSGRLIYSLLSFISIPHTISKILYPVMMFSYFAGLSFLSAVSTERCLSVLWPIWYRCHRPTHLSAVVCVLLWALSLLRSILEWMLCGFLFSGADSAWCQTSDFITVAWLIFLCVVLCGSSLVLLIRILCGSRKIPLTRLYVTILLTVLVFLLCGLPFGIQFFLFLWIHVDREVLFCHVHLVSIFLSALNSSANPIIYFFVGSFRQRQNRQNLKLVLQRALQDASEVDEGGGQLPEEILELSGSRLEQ
RGS4 inh = human RGS4 inhibition. AID 463165. actives 0.45% (n = 310,000). P49798. B-score at 10 µM. HEK293 M3R/RGS4 inducible, Fluo-4 calcium flux; hits give high values; triggered by carbachol at its EC20;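 active = B-score, a plate-corrected calcium signal, over three deviations above library mean, with baseline fluorescence within five deviations of library mean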;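 note: RGS4 expression induced by doxycycline in cells with stable M3 receptor; B-score is computed from the integrated fluorescence ratio over baseline after carbachol; higher B-score means a larger calcium signal and so more RGS4 inhibition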
Target sequence (P49798 whole entry, looked up): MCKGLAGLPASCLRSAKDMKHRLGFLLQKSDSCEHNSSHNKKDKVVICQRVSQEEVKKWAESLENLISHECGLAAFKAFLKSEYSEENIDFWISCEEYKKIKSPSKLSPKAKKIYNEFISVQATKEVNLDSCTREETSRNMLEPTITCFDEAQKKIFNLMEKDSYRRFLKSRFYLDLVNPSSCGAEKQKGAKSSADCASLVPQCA
MrgX1 ag = agonists of human MrgX1 receptor | Q96LB2 | actives 0.44% (n = 310,000) | B-score at 10 µM | MrgX1-HEK293 cells, Fluo-4 calcium fluorescence, agonist mode; hits give high values | AID 588627;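 active = calcium response B-score plate-corrected fluorescence ratio at least 3 library SD, with starting fluorescence B-score inside 5 SD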
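Material: HEK293 cells stably expressing human MrgX1 receptor | Quantity: 15,000 cells per well | Times: Cells plated overnight, dye loaded 0.5 h 37 °C, 0.5 h room temperature | Measured by: Kinetic Fluo-4 NW fluorescence of intracellular calcium | Control set: Positive and negative controls per plate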
MrgX1 antag = blocks BAM8-22 activation of human MrgX1 receptor; Q96LB2; MRGX1-HEK293 calcium flux, Fluo-4, BAM8-22 antagonism; hits give low values; B-score at 10 µM; actives 1.3% (n = 310,000);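 active = calcium-response B-score plate-corrected more than 3 library SD below zero, starting fluorescence within 5 deviations, no agonist response on first addition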;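 note: peak minus trough fluorescence over baseline after final BAM8-22 challenge near maximal dose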
MrgX1 antag conf = reconfirmed antagonist of human MrgX1 receptor signaling; shares compounds with MrgX1 antag; MrgX1-HEK293, BAM8-22 calcium flux, Fluo-4; hits give low values; remaining BAM8-22 calcium response % of control (hits give low values), % at 10 µM; actives 19% (n = 2,300); AID 602420;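 active = remaining agonist calcium response no higher than 100% minus 3 SD of agonist-only control wells, with starting fluorescence near control levels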;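 note: agonist BAM8-22 given at a near maximal EC90 to ECmax level; peak minus minimum fluorescence divided by baseline after agonist addition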
HEK293 Ca flux = activity in parental HEK293 cells lacking MrgX1. shares compounds with MrgX1 antag. Fluo-4 calcium fluorescence, FDSS. fluorescence ratio F(max-min)/F0 at 10 µM. actives 2% (n = 4,000). AID 624111;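 active = duplicate-averaged calcium fluorescence ratio at least three times the standard deviation of buffer wells, a nonspecific response in parental cells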
HEK293 Ca counter = counter-screen for MrgX1 allosteric activators: effect in parental HEK293 cells; shares compounds with MrgX1 antag; parental HEK293 calcium flux, Fluo-4 fluorescence ratio; hits give high values; fluorescence ratio F(max-min)/F0 at 10 µM; actives 0.4% (n = 4,000); AID 624114;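 active = calcium fluorescence ratio, averaged over duplicates, at least 3 SD of the buffer-well ratio, meaning a nonspecific response in receptor-free cells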;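 note: untransfected parental HEK293 lacking MrgX1 used as counterscreen for MrgX1 allosteric activators; fluorescence change taken during the second addition on a kinetic imager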
HEK293 Ca cntr2 = counter-screen for MrgX1 activators: effect in parental HEK293 cells | shares compounds with MrgX1 antag | Fluo-4 calcium fluorescence (FDSS); hits give high values | fluorescence ratio F(max-min)/F0 at 10 µM | actives 8.7% (n = 4,000);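 active = calcium fluorescence ratio at least three times the spread of buffer wells, meaning a non-specific response in parental cells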
Starred values were filed as active, the others as inactive; i = inactive; · = not tested or not shown. Rows were chosen to be rich in hits. Some 3.5% of all compounds tested hit in one or more screens of this group.

SMILES	RGS4 act	MrgX1 PAM	RGS4 inh	MrgX1 ag	MrgX1 antag	MrgX1 antag conf	HEK293 Ca flux	HEK293 Ca counter	HEK293 Ca cntr2
CC(C)=C(NC(=O)c1ccccc1Br)C(=O)NCCc1nc2ccccc2[nH]1	i	i	i	i	i	·	·	·	·
CCOC(=O)c1nn(-c2sc(C(=O)OC)c(C)c2C(=O)OC)cc1O	i	i	i	i	-6.8*	62%*	i	i	i
O=C(O)c1ccc(CSc2nc(-c3ccccc3)cc(C(F)(F)F)n2)cc1	i	i	i	i	i	·	·	·	·
COC(=O)c1cccc(NC(=O)CSc2nc3cccnc3n2C)c1	·	i	·	i	-4.8*	74%*	i	i	i
CCc1cccc(NC(=O)CCC(=O)N2CCSc3ccccc32)c1	i	i	i	i	i	·	·	·	·
COc1ccc(C(=O)N2CCN(C3CCCCC3)CC2)cc1OC	i	i	i	i	i	·	·	·	·
COC(=O)[C@]1(C)N[C@H](c2ccc(SC3CCCCC3)cc2)[C@@H]2C(=O)N(C)C(=O)[C@@H]21	i	i	i	i	-7.9*	i	i	i	i
COc1ccc2nc(C)cc(SCC(=O)N/N=C/c3cccc4ccccc34)c2c1	i	i	i	i	i	·	·	·	·
Cc1ccc(SSc2cc(C)ccc2N)c(N)c1	i	i	i	i	i	·	·	·	·
Cc1nnc(NC(=O)c2ccc(S(=O)(=O)N3CCCCCC3)cc2)o1	i	i	i	i	-12*	i	i	i	i
O=C(NCc1ccco1)c1cnn2c(C(F)(F)F)cc(-c3ccccc3)nc12	i	i	i	i	-4.7*	i	i	i	i
COc1ccc2c(c1OC)C(=O)OC2Nc1ccccc1S(=O)(=O)C(F)F (stereo not given)	i	i	i	i	-4.7*	i	i	i	i
O=C(OC1CCCCC1=O)c1ccc(S(=O)(=O)Nc2ccccc2)cc1 (stereo not given)	i	i	i	i	-5.4*	i	i	i	i
Cc1nc(=O)c(-c2ccccc2)c(C)n1-c1ccc(C(=O)O)cc1	i	i	i	i	-4.9*	i	i	i	i
CN(CC(=O)c1c(N)n(C)c(=O)n(C)c1=O)c1ccccc1	i	i	i	i	-5.8*	72%*	i	i	i
Cc1nn(CCOc2ccccc2)c(=O)n1-c1ccccc1	i	i	i	i	i	·	·	·	·
CCCN1Cc2cccc(C(=O)NCCc3ccccc3)c2C1=O	i	i	i	i	i	·	·	·	·
CCN(c1ccccc1)c1cc(C)nc2ncnn12	i	i	i	i	-6.6*	i	i	i	i
Cn1c(=O)cc(OCC(=O)NCc2cccs2)c2ccccc21	i	i	i	i	-7.1*	i	i	i	i
CCC1(C)Cc2ccccc2-c2nc(NCCCO)n(C)c(=O)c21 (stereo not given)	i	i	i	i	i	·	·	·	·
COc1ccccc1C1C(C#N)=C(N)N(c2cccnc2)C2=C1C(=O)CC(C)(C)C2 (stereo not given)	i	i	i	i	-8.8*	i	i	i	i
CC(/C=C/c1ccccc1)=N/NC(=O)CCC(=O)Nc1ccccc1C	i	i	i	i	i	·	·	·	·
CNn1cnc2ccsc2c1=O	i	i	i	i	i	·	·	·	·
O=C(NCc1ccccc1)/C(=C\c1ccccc1)NC(=O)c1ccco1	i	i	i	i	i	·	·	·	·
C=CCN1C(=O)S/C(=C/c2ccsc2)C1=O	i	i	i	i	i	·	·	·	·
SMILES	RGS4 act	MrgX1 PAM	RGS4 inh	MrgX1 ag	MrgX1 antag	MrgX1 antag conf	HEK293 Ca flux	HEK293 Ca counter	HEK293 Ca cntr2
CC(C)(C)OC(=O)Nc1ncnc2c1ncn2C1OC(CO)C2OC(C)(C)OC21 (stereo not given)	i	i	i	i	i	·	·	·	·
O=C(O)C(Cc1ccccc1)N1C(=O)/C(=C/c2ccccc2)SC1=S (stereo not given)	i	i	i	i	i	·	·	·	·
COc1ccc(C(=O)NC2CCCc3c2cnn3-c2ccccc2F)o1 (stereo not given)	i	i	i	i	i	·	·	·	·
COc1cc(C)c(NC(=S)Nc2ccc(Cl)c(Cl)c2)cc1OC	i	i	i	i	-5.3*	66%*	i	i	i
CN(C)c1ccc(/C=C(/NC(=O)c2ccccc2)C(=O)NCCCn2ccnc2)cc1	i	i	i	i	i	·	·	·	·
COCCN1Cc2cccc(C(=O)Nc3ccc(C)cc3)c2C1=O	i	i	i	i	-7.6*	81%*	i	i	i
COc1ccc(OCC(=O)Nc2ccc(Cl)cc2)cc1	i	i	i	i	-5*	i	i	i	i
COC(=O)c1cccc(N/C=C(\[N+](=O)[O-])S(=O)(=O)c2ccccc2)c1	i	i	i	i	i	·	·	·	·
CC(=O)Nc1ccc(NC(=O)CSc2ncc(C(=O)Nc3ccc(Cl)cc3)c(=O)n2C)cc1	i	i	i	i	i	·	·	·	·
CCn1c(C)cc(/C=C2/SC(=S)NC2=O)c1C	i	i	i	i	i	·	·	·	·
CCCOc1ccc(CNC(=S)Nc2ccccc2)cc1Cl	i	i	i	i	-6.7*	77%*	i	i	i
C[N+]1(CCCOC(=O)C2(c3ccccc3)CCCC2)CCOCC1	i	i	i	i	i	·	·	·	·
CCOC(=O)N1CCN(C(=O)CCCn2c(=O)[nH]c3ccccc3c2=O)CC1	i	i	i	i	-7.4*	i	i	i	i
N#Cc1cc(-c2ccccc2)nnc1Sc1ccccc1	i	i	i	i	-4.9*	79%*	i	i	i
Cn1c(=O)n(Cc2ccc(Br)cc2)c2ccccc21	i	i	i	i	-9.3*	i	i	i	i
